Assay results pooled from the literature.
Lines come from different studies, so protocols differ.
Target: RAC-beta serine/threonine-protein kinase (AKT2, Homo sapiens, UniProt P31751)

Structure (SMILES) | effect on | action | technique | concentration | measurement | result
CC(C)(C)c1cc(C=C(C#N)C#N)cc(Br)c1O | enzyme activity | inhibitor |  | 0.5 µM | remaining activity | 97.7%
Cn1cncc1[C@@](O)(COc1ccc(C#N)cc1-c1ccc(OC(F)(F)F)cc1)c1ccc(C#N)cc1 | cell-free assay |  | competition with immobilised ligand | 1 µM | remaining binding | 78%
Cn1cc(-c2cc(F)cc(N3CCn4c(cc5c4CCCC5)C3=O)c2CO)cc(Nc2ccc(N3CCN(C4COC4)CC3)cn2)c1=O | enzyme activity | inhibitor |  | 0.1 µM | inhibition | 9%
O=c1[nH]c2ccccc2n1C1CCN(Cc2ccc(-c3[nH]c4cc5ncnc5cc4nc3-c3ccccc3)cc2)CC1 | cell-free assay |  |  | 0.5 µM | remaining signal | 96.8%
C#Cc1n[nH]c2c(-c3cn(C(C)c4ccccn4)c(=O)[nH]c3=O)cc(F)cc12 (centres unmarked) | enzyme activity | inhibitor |  | 1 µM | inhibition | 2%
Nc1ncc(-c2nc(N3CCOCC3)nc(N3CCOCC3)n2)c(C(F)F)n1 | binding |  | competition with immobilised ligand | 10 µM | remaining binding | 100%
COc1cc(Nc2ncc(F)c(Nc3ccc4c(n3)NC(=O)C(C)(C)O4)n2)cc(OC)c1OC | binding |  |  | 10 µM | inhibition | 0%
COc1ncccc1-c1cnn2ccc(N3CCN(C(=O)OC(C)C)CC3)nc12 | binding |  | competition with immobilised ligand | 1 µM | remaining binding | 98%
N#CC1(c2ccccn2)CCN(Cc2cc(C(=O)O)c(=O)n3ccccc23)CC1 | cell-free assay |  | competition with immobilised ligand | 1 µM | remaining binding | 73%
Cc1nn(C)cc1-c1nc2c(N3CCN(Cc4ccc(Cl)cc4)CC3)c(Cl)cnc2[nH]1 | binding |  | competition with immobilised ligand | 1 µM | remaining binding | 100%
Cn1cc(-c2cccc(N3CCc4c(sc5c4CC(C)(C)C5)C3=O)c2CO)cc(Nc2ccncn2)c1=O | enzyme activity | inhibitor |  | 1 µM | inhibition | 2%
